# Bridge positions count the residues as written; N and C are the ends. Peptide text beside a SMILES is read from it.
# Assays:
# [1] = target: T1, IgG receptor FcRn large subunit p51 (Homo sapiens, UniProt P55899); test: Binding affinity to human FcRn at pH 6 by surface plasmon resonance assay
# Summary of the method: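 Soluble human FcRn coupled to the dextran surface of a CM5 chip; peptide dilutions flowed over the chip. The equilibrium response at each dilution was plotted against concentration and fitted to a steady-state affinity model to give Kd.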
# [2] = target: T1, IgG receptor FcRn large subunit p51; test: Inhibition of human IgG binding to soluble human FcRn by ELISA
# Summary of the method: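 Biotinylated soluble human FcRn immobilized on neutravidin plates, incubated with hIgG (3 nM, constant) and peptide at varying concentrations for 2 h at 37 °C. After washing, bound hIgG detected with peroxidase-conjugated hIgG-specific Fab fragments.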
# T1 sequence (P55899 whole entry): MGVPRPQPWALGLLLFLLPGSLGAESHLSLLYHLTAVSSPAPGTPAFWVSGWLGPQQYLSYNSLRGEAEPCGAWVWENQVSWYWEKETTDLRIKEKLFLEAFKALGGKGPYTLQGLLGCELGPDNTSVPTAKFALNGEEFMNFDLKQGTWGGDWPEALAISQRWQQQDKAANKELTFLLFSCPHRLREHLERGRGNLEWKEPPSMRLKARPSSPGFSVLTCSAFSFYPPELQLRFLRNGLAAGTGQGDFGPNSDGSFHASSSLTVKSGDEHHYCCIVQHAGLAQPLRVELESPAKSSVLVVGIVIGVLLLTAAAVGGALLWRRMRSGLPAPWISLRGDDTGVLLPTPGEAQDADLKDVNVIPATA
Compound,Kd [1],IC50 [2]
CC(C)C[C@H](NC(=O)CNC(=O)CNC(=O)[C@H](Cc1ccccc1)NC(=O)[C@H](Cc1cnc[nH]1)NC(=O)CNC(=O)[C@@H](NC(=O)[C@@H](N)CS)[C@@H](C)O)C(=O)N[C@@H](Cc1ccc(O)cc1)C(=O)N1CCC[C@H]1C(=O)N[C@@H](CS)C(=O)O (H-CTGHFGGLYPC-OH),20 µM,110 µM
CC(C)C[C@H](NC(=O)CNC(=O)CNC(=O)[C@@H](NC(=O)[C@H](Cc1cnc[nH]1)NC(=O)CNC(=O)[C@@H](NC(=O)[C@@H](NC(=O)[C@H](Cc1ccccc1)NC(=O)[C@H](CCCN=C(N)N)NC(=O)[C@@H](N)CCC(N)=O)C(C)(C)S)[C@@H](C)O)c1ccccc1)C(=O)N[C@@H](Cc1ccc(O)cc1)C(=O)N1CCC[C@H]1C(=O)N[C@@H](CS)C(=O)N[C@@H](CC(N)=O)C(=O)NCC(=O)N1CCC[C@H]1C(=O)O,> 250 µM,> 125 µM
CC(C)C[C@H](NC(=O)CNC(=O)CNC(=O)[C@H](Cc1ccccc1)NC(=O)[C@H](Cc1cnc[nH]1)NC(=O)CNC(=O)[C@@H](NC(=O)[C@H](CS)NC(=O)[C@H](C)NC(=O)[C@H](CCCN=C(N)N)NC(=O)[C@@H](N)CCC(N)=O)[C@@H](C)O)C(=O)N[C@@H](Cc1ccc(O)cc1)C(=O)N1CCC[C@H]1C(=O)N[C@@H](CS)C(=O)N[C@@H](CC(N)=O)C(=O)NCC(=O)N1CCC[C@H]1C(=O)O (H-QRACTGHFGGLYPCNGP-OH),28 µM,95 µM
CC(C)C[C@H](NC(=O)CNC(=O)CNC(=O)[C@H](Cc1ccccc1)NC(=O)[C@H](Cc1cnc[nH]1)NC(=O)[C@H](C)NC(=O)[C@@H](NC(=O)[C@H](CS)NC(=O)[C@H](Cc1ccccc1)NC(=O)[C@H](CCCNC(=N)N)NC(=O)[C@@H](N)CCC(N)=O)[C@@H](C)O)C(=O)N[C@@H](Cc1ccc(O)cc1)C(=O)N1CCC[C@H]1C(=O)N[C@@H](CS)C(=O)N[C@@H](CC(N)=O)C(=O)NCC(=O)N1CCC[C@H]1C(=O)O,> 250 µM,> 125 µM
CC(C)C[C@H](NC(=O)CNC(=O)CNC(=O)[C@H](Cc1ccccc1)NC(=O)[C@H](Cc1cnc[nH]1)NC(=O)[C@@H](C)NC(=O)[C@@H](NC(=O)[C@H](CS)NC(=O)[C@H](Cc1ccccc1)NC(=O)[C@H](CCCN=C(N)N)NC(=O)[C@@H](N)CCC(N)=O)[C@@H](C)O)C(=O)N[C@@H](Cc1ccc(O)cc1)C(=O)N1CCC[C@H]1C(=O)N[C@@H](CS)C(=O)N[C@@H](CC(N)=O)C(=O)NCC(=O)N1CCC[C@H]1C(=O)O,> 250 µM,> 125 µM
CC(C)C[C@H](NC(=O)CNC(=O)CNC(=O)[C@@H](NC(=O)[C@H](Cc1cnc[nH]1)NC(=O)CNC(=O)[C@@H](NC(=O)[C@@H](NC(=O)[C@H](Cc1ccccc1)NC(=O)[C@H](CCCN=C(N)N)NC(=O)[C@@H](N)CCC(N)=O)C(C)(C)S)[C@@H](C)O)C(c1ccccc1)c1ccccc1)C(=O)N[C@@H](Cc1ccc(O)cc1)C(=O)N1CCC[C@H]1C(=O)N[C@@H](CS)C(=O)O,230 µM,32 µM
CC(C)C[C@H](NC(=O)CNC(=O)CNC(=O)[C@H](Cc1cccc(Cl)c1)NC(=O)[C@H](Cc1cnc[nH]1)NC(=O)CNC(=O)[C@@H](NC(=O)[C@@H](NC(=O)[C@H](Cc1ccccc1)NC(=O)[C@H](CCCNC(=N)N)NC(=O)[C@@H](N)CCC(N)=O)C(C)(C)S)[C@@H](C)O)C(=O)N[C@@H](Cc1ccc(O)cc1)C(=O)N1CCC[C@H]1C(=O)N[C@@H](CS)C(=O)O,230 µM,3.7 µM
CC(C)C[C@H](NC(=O)CNC(=O)CNC(=O)[C@H](Cc1ccc(C(C)(C)C)cc1)NC(=O)[C@H](Cc1cnc[nH]1)NC(=O)CNC(=O)[C@@H](NC(=O)[C@@H](NC(=O)[C@H](Cc1ccccc1)NC(=O)[C@H](CCCNC(=N)N)NC(=O)[C@@H](N)CCC(N)=O)C(C)(C)S)[C@@H](C)O)C(=O)N[C@@H](Cc1ccc(O)cc1)C(=O)N1CCC[C@H]1C(=O)N[C@@H](CS)C(=O)O,230 µM,> 125 µM
CC(C)C[C@H](NC(=O)CNC(=O)CNC(=O)[C@H](Cc1ccccc1)NC(=O)[C@H](Cc1cnc[nH]1)NC(=O)CNC(=O)[C@@H](NC(=O)[C@H](CS)NC(=O)[C@H](Cc1ccccc1)NC(=O)[C@H](CCCNC(=N)N)NC(=O)[C@@H](N)CCC(N)=O)[C@@H](C)O)C(=O)N[C@@H](C)C(=O)N1CCC[C@H]1C(=O)N[C@@H](CS)C(=O)N[C@@H](CC(N)=O)C(=O)NCC(=O)N1CCC[C@H]1C(=O)O (H-QRFCTGHFGGLAPCNGP-OH),> 250 µM,> 125 µM

# Compounds with a lower Kd [1], results first:
Kd [1],IC50 [2],Compound
15 µM,80 µM,CC(C)C[C@H](NC(=O)CNC(=O)CNC(=O)[C@H](Cc1ccccc1)NC(=O)[C@H](Cc1cnc[nH]1)NC(=O)CNC(=O)[C@@H](NC(=O)[C@H](CCC(=O)O)NC(=O)[C@H](Cc1ccccc1)NC(=O)[C@H](CCCN=C(N)N)NC(=O)[C@@H](N)CCC(N)=O)[C@@H](C)O)C(=O)N[C@@H](Cc1ccc(O)cc1)C(=O)N1CCC[C@H]1C(=O)N[C@@H](CCCN)C(=O)N[C@@H](CC(N)=O)C(=O)NCC(=O)N1CCC[C@H]1C(=O)O
9.9 µM,> 100 µM,CC(C)C[C@@H](C(=O)N[C@@H](Cc1ccc(O)cc1)C(=O)N1CCC[C@H]1C(=O)N[C@@H](CS)C(=O)O)N(C)C(=O)CN(C)C(=O)CNC(=O)[C@H](Cc1ccccc1)NC(=O)[C@H](C)NC(=O)CNC(=O)[C@@H](NC(=O)[C@@H](NC(=O)[C@H](Cc1ccccc1)NC(=O)[C@@H](N)CCCNC(=N)N)C(C)(C)S)[C@@H](C)O
9.4 µM,33 µM,CC(C)C[C@H](NC(=O)[C@H](Cc1ccc(O)cc1)NC(=O)[C@@H]1CSSC[C@H](NC(=O)[C@H](Cc2ccccc2)NC(=O)[C@H](CO)NC(=O)[C@@H](N)CC(N)=O)C(=O)N[C@@H](CCCN=C(N)N)C(=O)NCC(=O)N[C@@H](CCCN=C(N)N)C(=O)N2CCC[C@H]2C(=O)NCC(=O)N[C@@H](Cc2cnc[nH]2)C(=O)N[C@@H](Cc2ccccc2)C(=O)NCC(=O)NCC(=O)N1)C(=O)N[C@@H](Cc1ccccc1)C(=O)O (H-NSFCRGRPGHFGGCYLF-OH; disulfide 4-14)
7.8 µM,80 µM,CC(C)C[C@H](NC(=O)CNC(=O)CNC(=O)[C@H](CCc1ccccc1)NC(=O)[C@H](Cc1cnc[nH]1)NC(=O)CNC(=O)[C@@H](NC(=O)[C@@H](NC(=O)[C@H](Cc1ccccc1)NC(=O)[C@H](CCCNC(=N)N)NC(=O)[C@@H](N)CCC(N)=O)C(C)(C)S)[C@@H](C)O)C(=O)N[C@@H](Cc1ccc(O)cc1)C(=O)N1CCC[C@H]1C(=O)N[C@@H](CS)C(=O)N[C@@H](CC(N)=O)C(=O)NCC(=O)N1CCC[C@H]1C(=O)O
3.9 µM,21 µM,CC(C)C[C@H](NC(=O)CNC(=O)CNC(=O)[C@H](Cc1ccccc1)NC(=O)[C@H](Cc1cnc[nH]1)NC(=O)CNC(=O)[C@@H](NC(=O)[C@H](CS)NC(=O)[C@H](Cc1ccccc1)NC(=O)[C@H](CCCN=C(N)N)NC(=O)[C@@H](N)CCC(N)=O)[C@@H](C)O)C(=O)N[C@@H](Cc1ccc(O)cc1)C(=O)N1CCC[C@H]1C(=O)N[C@H](CCS)C(=O)N[C@@H](CC(N)=O)C(=O)NCC(=O)N1CCC[C@H]1C(=O)O
0.72 µM,5.9 µM,CC(C)C[C@H](NC(=O)[C@H]1CCCN1C(=O)[C@@H](Cc1ccccc1)NC(=O)[C@H](Cc1ccccc1)NC(=O)[C@H](Cc1cnc[nH]1)NC(=O)CNC(=O)[C@@H](NC(=O)[C@@H](NC(=O)[C@H](Cc1ccccc1)NC(=O)[C@H](CCCN=C(N)N)NC(=O)[C@@H](N)CCC(N)=O)C(C)(C)S)[C@@H](C)O)C(=O)N[C@@H](Cc1ccc(O)cc1)C(=O)N1CCC[C@H]1C(=O)N[C@@H](CS)C(=O)N[C@@H](CC(N)=O)C(=O)NCC(=O)N1CCC[C@H]1C(=O)O
0.51 µM,2.8 µM,CC(C)C[C@H](NC(=O)CNC(=O)[C@@H](Cc1ccccc1)NC(=O)[C@H](Cc1ccccc1)NC(=O)[C@H](Cc1cnc[nH]1)NC(=O)CNC(=O)[C@@H](NC(=O)[C@@H](NC(=O)[C@H](Cc1ccccc1)NC(=O)[C@H](CCCNC(=N)N)NC(=O)[C@@H](N)CCC(N)=O)C(C)(C)S)[C@@H](C)O)C(=O)N[C@@H](Cc1ccc(O)cc1)C(=O)N1CCC[C@H]1C(=O)N[C@@H](CS)C(=O)N[C@@H](CC(N)=O)C(=O)NCC(=O)N1CCC[C@H]1C(=O)O
0.23 µM,3.2 µM,CC(C)C[C@@H](C(=O)N[C@@H](Cc1ccc(O)cc1)C(=O)N1CCC[C@H]1C(=O)N[C@@H](CS)C(=O)N[C@@H](CC(N)=O)C(=O)NCC(=O)N1CCC[C@H]1C(=O)O)N(C)C(=O)CNC(=O)[C@@H](C)NC(=O)[C@H](Cc1ccccc1)NC(=O)[C@H](Cc1cnc[nH]1)NC(=O)CNC(=O)[C@@H](NC(=O)[C@@H](NC(=O)[C@H](Cc1ccccc1)NC(=O)[C@H](CCCNC(=N)N)NC(=O)[C@@H](N)CCC(N)=O)C(C)(C)S)[C@@H](C)O
0.16 µM,0.66 µM,CC(C)C[C@H](NC(=O)CN1CCC[C@@H](NC(=O)[C@H](Cc2ccccc2)NC(=O)[C@H](Cc2cnc[nH]2)NC(=O)CNC(=O)[C@@H](NC(=O)[C@@H](NC(=O)[C@H](Cc2ccccc2)NC(=O)[C@@H](N)CCCNC(=N)N)C(C)(C)S)[C@@H](C)O)C1=O)C(=O)N[C@@H](Cc1ccc(O)cc1)C(=O)N1CCC[C@H]1C(=O)N[C@@H](CS)C(=O)O
0.103 µM,0.64 µM,CC(C)C[C@H](NC(=O)CN1CCCC[C@@H](NC(=O)[C@H](Cc2ccccc2)NC(=O)[C@H](Cc2cnc[nH]2)NC(=O)CNC(=O)[C@@H](NC(=O)[C@H](NC(=O)[C@H](Cc2ccccc2)NC(=O)[C@@H](N)CCCNC(=N)N)C(C)(C)S)[C@@H](C)O)C1=O)C(=O)N[C@@H](Cc1ccc(O)cc1)C(=O)N1CCC[C@H]1C(=O)N[C@@H](CS)C(=O)O
0.058 µM,1 µM,CC(C)C[C@H](NC(=O)CN(C)C(=O)CNC(=O)[C@H](Cc1ccccc1)NC(=O)[C@H](Cc1cnc[nH]1)NC(=O)CNC(=O)[C@@H](NC(=O)[C@@H](NC(=O)[C@H](Cc1ccccc1)NC(=O)[C@@H](N)CCCNC(=N)N)C(C)(C)S)[C@@H](C)O)C(=O)N[C@@H](Cc1ccc(O)cc1)C(=O)N1CCC[C@H]1C(=O)N[C@@H](CS)C(=O)O
0.043 µM,0.53 µM,CC(C)C[C@@H](C(=O)N[C@@H](Cc1ccc(O)cc1)C(=O)N1CCC[C@H]1C(=O)N[C@@H](CS)C(=O)O)N(C)C(=O)CN1CCC[C@@H](NC(=O)[C@H](Cc2ccccc2)NC(=O)[C@H](Cc2cnc[nH]2)NC(=O)CNC(=O)[C@@H](NC(=O)[C@H](NC(=O)[C@H](Cc2ccccc2)NC(=O)[C@@H](N)CCCNC(=N)N)C(C)(C)S)[C@@H](C)O)C1=O
